{
  "source": "paper PMC7442691",
  "about": "(Nature chemical biology, 2020)",
  "key": {"FKBP12^F36V-Pin1": {"tested_on": "FKBP12^F36V-Pin1", "assay": "dTAG degradation of FKBP12F36V-Pin1 by immunoblot", "format": "cell-based, human", "settings": "for rescue of dTAG-13 degradation by pretreatment: 2 h pretreatment, then 5 h dTAG-13 500 nM"}, "[1]": {"tested_on": "PATU-8988T C1 (Pin1 WT) and C2 (Pin1 KO)", "assay": "Cell viability, dose series in 2D monolayer, C1 vs C2", "format": "cell-based, human", "settings": "juglone 4 days, KPT-6566 3 days"}, "Pin1": {"target": "Pin1 (Homo sapiens, UniProt Q13526)", "sequence (Q13526 whole entry)": "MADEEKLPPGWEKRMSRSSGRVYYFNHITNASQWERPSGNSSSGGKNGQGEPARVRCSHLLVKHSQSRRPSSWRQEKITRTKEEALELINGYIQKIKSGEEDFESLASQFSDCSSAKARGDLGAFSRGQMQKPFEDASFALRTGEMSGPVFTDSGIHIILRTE", "assay": "Cellular target engagement, live cell competition with BJP-DTB", "format": "cell-based", "settings": "PATU-8988T cells, 5 h treatment", "procedure,_shortened": "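PATU-8988T, PC3 or MDA-MB-468 cells (2.5 million per 10 cm plate) were dosed next day with test compound, either as a concentration series for 5 h or at 5 μM over time. Cells were PBS-washed, scraped and lysed (HEPES pH 7.4, NP-40, TCEP, protease inhibitors). Lysate (500 μg protein) took desthiobiotin-tagged probe at 4°C, then streptavidin agarose for 1 h at 4°C. Washed beads were boiled in LDS for immunoblotting.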"}, "[2]": {"tested_on": "PATU-8988T cells (parental, C1, C2 and transduced C2)", "assay": "Cell viability, growth over time in 2D-adherent monolayer", "format": "cell-based, human", "procedure,_shortened": "(§1)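 Cells seeded at 100 per well in 96-well plates, one plate per time point, and dosed the day after plating with DMSO, test compound or dTAG-13 at 37°C, 5% CO2. Medium and compound were renewed every 48 h, with Dox 100 ng/mL added for inducible C2 cells. CellTiter-Glo luminescence was normalised to a Day 0 plate read before dosing. At least n = 3 biological replicates.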"}, "[3]": {"tested_on": "PATU-8988T FKBP12^F36V-KRAS^G12V; KRAS^−/− clone", "assay": "Viability with FKBP12F36V-KRASG12V degradation, 4 days", "format": "cell-based, human", "settings": "4-day treatment; dTAG-13 100 nM, BJP-06-005-3 5 μM", "procedure,_shortened": "as §1"}, "[4]": {"tested_on": "phospho-CDK1 Tyr15, c-Myc, β-Catenin, NFkB p65", "assay": "Inhibitor effects on Pin1 downstream signaling", "format": "cell-based, human", "settings": "C2 + FKBP12F36V-Pin1 cells, 5 h", "procedure,_shortened": "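Cells seeded at 100,000 per 6-well well, treated next day with DMSO, test compound, dTAG-13 or Dox, then lysed in RIPA with protease/phosphatase inhibitors for western blotting. For fractionation, 2 million cells per 10 cm plate were treated 5.5 h, trypsinised and split by nuclear/cytoplasmic extraction kit. For Wnt3a arms, cells had 4 h compound, then Wnt3a (50 ng/mL) for 4 more hours.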"}, "[5]": {"settings": "C2 + FKBP12F36V-Pin1 cells, 5 h"}},
  "data": [
    {"compound": "NS(=O)(=O)OC[C@@H]1C[C@@H](n2ccc3c(N[C@H]4CCc5ccccc54)ncnc32)C[C@@H]1O", "note": "[MLN4924]", "values": [
      {"measurement": "rescue of dTAG-13 degradation by pretreatment", "setting": "FKBP12^F36V-Pin1", "result": "degradation was rescued upon pretreatment"}
    ]},
    {"compound": "CC(C)C[C@H](NC(=O)[C@H](CCc1ccccc1)NC(=O)CN1CCOCC1)C(=O)N[C@@H](Cc1ccccc1)C(=O)N[C@@H](CC(C)C)C(=O)[C@@]1(C)CO1", "note": "[carfilzomib]", "values": [
      {"measurement": "rescue of dTAG-13 degradation by pretreatment", "setting": "FKBP12^F36V-Pin1", "result": "degradation was rescued upon pretreatment"}
    ]},
    {"compound": "CC(C)(C)c1ccc(S(=O)(=O)N=C2C=C(SCC(=O)O)C(=O)c3ccccc32)cc1", "note": "[KPT-6566]", "values": [
      {"measurement": "anti-proliferative effects, C1 versus C2", "setting": "[1]", "result": "identical anti-proliferative effects in C1 and C2"},
      {"measurement": "competition with BJP-DTB for cellular Pin1", "setting": "Pin1", "result": "unable to validate that KPT-6566 engages cellular Pin1"}
    ]},
    {"compound": "O=C1C=CC(=O)c2c(O)cccc21", "note": "[juglone]", "values": [
      {"measurement": "anti-proliferative effects, C1 versus C2", "setting": "[1]", "result": "identical anti-proliferative effects in C1 and C2"}
    ]},
    {"compound": "CC[C@H](C(=O)N1CCCC[C@H]1C(=O)O[C@H](CCc1ccc(OC)c(OC)c1)c1ccccc1OCC(=O)NCCCCCCOc1cccc2c1C(=O)N(C1CCC(=O)NC1=O)C2=O)c1cc(OC)c(OC)c(OC)c1", "note": "(stereo partly drawn) [dTAG-13]", "values": [
      {"measurement": "cell proliferation", "setting": "[2]; C2 + FKBP12F36V-Pin1, 2.5 μM", "result": "not at 2.5 μM"},
      {"measurement": "cell proliferation", "setting": "[2]; C2 + FKBP12F36V-Pin1, 100 or 500 nM", "result": "diminished cell proliferation after 6–8 days"},
      {"measurement": "cell viability", "setting": "[3]", "result": "modest viability effects"},
      {"measurement": "time to degradation", "setting": "FKBP12^F36V-Pin1; 500 nM dTAG-13", "result": "2 to 4", "unit": "h"},
      {"measurement": "concentration at which hook effect apparent", "setting": "FKBP12^F36V-Pin1; [5]", "result": 1, "unit": "µM"},
      {"measurement": "concentration of maximal degradation", "setting": "FKBP12^F36V-Pin1; [5]", "result": "100 to 500", "unit": "nM"},
      {"measurement": "phospho-CDK1 Tyr15", "setting": "[4]", "result": "also increased phospho-CDK1 Tyr15"}
    ]}
  ]
}
